Residue numbers refer to the chain shown, from its start.
What was measured:
mTRPC6 mutant ^mW679A = mTRPC6 mutant ^mW679A (Mus musculus, UniProt Q61143, W679A); assay: whole-cell patch-clamp, mTRPC6 mutant W679A; type: cell-based; conditions: saturated agonist
Method in brief: (§1)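 Transiently transfected HEK293 cells expressing mouse or human TRPC6 WT, or sequence-verified mouse point mutants, recorded 24–48 h post-transfection. Conventional whole-cell clamp at −60 mV and 23 °C, gap-free; test compound applied by Y-tube. Pipette: CsCl/HEPES/BAPTA, 400 nM free Ca2+, pH 7.2. Bath: NaCl-based, 2 mM CaCl2, pH 7.4. EC50 from Hill fit of concentration–current data. Mutant screen used current ratios (10/5 μM or 3/1 μM). At least 3 transfection batches.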

mTRPC6 mutant ^mE672D = biological target: T1, mTRPC6 mutant ^mE672D (Mus musculus, UniProt Q61143, E672D); assay: whole-cell patch-clamp, mTRPC6 mutant E672D; type: cell-based
T1 sequence (Q61143 1-930 E672D): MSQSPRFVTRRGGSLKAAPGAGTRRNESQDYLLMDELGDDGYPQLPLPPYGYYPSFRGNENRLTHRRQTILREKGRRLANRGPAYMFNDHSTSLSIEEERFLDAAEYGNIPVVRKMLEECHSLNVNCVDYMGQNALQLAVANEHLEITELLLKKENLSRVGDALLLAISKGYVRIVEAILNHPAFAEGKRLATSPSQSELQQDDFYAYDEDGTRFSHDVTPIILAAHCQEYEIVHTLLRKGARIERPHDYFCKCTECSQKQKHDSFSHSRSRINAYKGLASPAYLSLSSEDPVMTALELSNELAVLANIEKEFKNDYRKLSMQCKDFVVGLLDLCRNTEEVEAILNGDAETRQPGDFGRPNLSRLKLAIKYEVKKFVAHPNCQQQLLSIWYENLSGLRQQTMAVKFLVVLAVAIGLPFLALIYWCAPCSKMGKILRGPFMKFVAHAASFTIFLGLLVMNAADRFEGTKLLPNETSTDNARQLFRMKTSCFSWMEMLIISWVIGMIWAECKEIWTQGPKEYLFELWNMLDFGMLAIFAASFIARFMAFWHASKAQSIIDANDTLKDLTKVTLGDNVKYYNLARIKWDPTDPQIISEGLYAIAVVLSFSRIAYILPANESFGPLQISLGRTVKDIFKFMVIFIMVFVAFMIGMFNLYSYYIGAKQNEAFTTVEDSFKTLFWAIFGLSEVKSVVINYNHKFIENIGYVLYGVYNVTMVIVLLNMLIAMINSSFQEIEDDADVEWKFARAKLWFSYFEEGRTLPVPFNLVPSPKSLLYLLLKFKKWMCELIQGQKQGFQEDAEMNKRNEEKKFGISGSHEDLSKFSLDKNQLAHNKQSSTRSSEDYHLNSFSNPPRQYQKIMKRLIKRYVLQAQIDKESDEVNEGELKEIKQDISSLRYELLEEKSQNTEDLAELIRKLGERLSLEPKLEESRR
Method in brief: as §1

mTRPC6 mutant ^mW679F = mTRPC6 mutant ^mW679F (Mus musculus, UniProt Q61143, W679F); assay: whole-cell patch-clamp, mTRPC6 mutant W679F; type: cell-based; conditions: saturated agonist
Method in brief: as §1

mTRPC6 mutant ^mF674A = mTRPC6 mutant ^mF674A (Mus musculus, UniProt Q61143, F674A); assay: whole-cell patch-clamp, mTRPC6 mutant F674A; type: cell-based; conditions: saturated agonist
Method in brief: as §1

TRPC6 = biological target: T2, TRPC6 (Mus musculus, UniProt Q61143); assay: macro-patch recordings in outside-out and inside-out configurations; type: cell-based
T2 sequence (Q61143 1-930): T1 sequence (Q61143 1-930 E672D) with D672E
Method in brief: (§2)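 Excised outside-out or inside-out patches (macro-patch or single-channel) from transfected HEK293 cells, 24–48 h post-transfection, 23 °C. Polished borosilicate pipettes of 8–12 MΩ; holding potential −60 mV. Same solutions as whole-cell recordings (CsCl-based internal, 400 nM free Ca2+, pH 7.2; NaCl-based external, pH 7.4). Sampled at 50 kHz, 2 kHz filter, low-pass 300 Hz; unitary current and conductance measured.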

mTRPC6 mutant ^mK688R = assay: whole-cell patch-clamp, mTRPC6 mutant K688R; type: cell-based, mouse; conditions: ^mK688R (S3 pocket)
Method in brief: as §1

mTRPC6^N701Q = mTRPC6^N701Q (Mus musculus, UniProt Q61143, N701Q); assay: single-channel outside-out recording, mTRPC6 N701Q; type: cell-based; conditions: 100 μM agonist, −60 mV
Method in brief: as §2

mTRPC6 mutant ^mY704A = mTRPC6 mutant ^mY704A (Mus musculus, UniProt Q61143, Y704A); assay: whole-cell patch-clamp, mTRPC6 mutant Y704A; type: cell-based; conditions: saturated agonist
Method in brief: as §1

mTRPC6 mutant ^mV709A = mTRPC6 mutant ^mV709A (Mus musculus, UniProt Q61143, V709A); assay: whole-cell patch-clamp, mTRPC6 mutant V709A; type: cell-based
Method in brief: as §1

mTRPC6 mutant ^mE700A = mTRPC6 mutant ^mE700A (Mus musculus, UniProt Q61143, E700A); assay: whole-cell patch-clamp, mTRPC6 mutant E700A; type: cell-based; conditions: saturated agonist
Method in brief: as §1

Chain of mTRPC6 mutant ^mW679F (Q61143 whole entry W679F): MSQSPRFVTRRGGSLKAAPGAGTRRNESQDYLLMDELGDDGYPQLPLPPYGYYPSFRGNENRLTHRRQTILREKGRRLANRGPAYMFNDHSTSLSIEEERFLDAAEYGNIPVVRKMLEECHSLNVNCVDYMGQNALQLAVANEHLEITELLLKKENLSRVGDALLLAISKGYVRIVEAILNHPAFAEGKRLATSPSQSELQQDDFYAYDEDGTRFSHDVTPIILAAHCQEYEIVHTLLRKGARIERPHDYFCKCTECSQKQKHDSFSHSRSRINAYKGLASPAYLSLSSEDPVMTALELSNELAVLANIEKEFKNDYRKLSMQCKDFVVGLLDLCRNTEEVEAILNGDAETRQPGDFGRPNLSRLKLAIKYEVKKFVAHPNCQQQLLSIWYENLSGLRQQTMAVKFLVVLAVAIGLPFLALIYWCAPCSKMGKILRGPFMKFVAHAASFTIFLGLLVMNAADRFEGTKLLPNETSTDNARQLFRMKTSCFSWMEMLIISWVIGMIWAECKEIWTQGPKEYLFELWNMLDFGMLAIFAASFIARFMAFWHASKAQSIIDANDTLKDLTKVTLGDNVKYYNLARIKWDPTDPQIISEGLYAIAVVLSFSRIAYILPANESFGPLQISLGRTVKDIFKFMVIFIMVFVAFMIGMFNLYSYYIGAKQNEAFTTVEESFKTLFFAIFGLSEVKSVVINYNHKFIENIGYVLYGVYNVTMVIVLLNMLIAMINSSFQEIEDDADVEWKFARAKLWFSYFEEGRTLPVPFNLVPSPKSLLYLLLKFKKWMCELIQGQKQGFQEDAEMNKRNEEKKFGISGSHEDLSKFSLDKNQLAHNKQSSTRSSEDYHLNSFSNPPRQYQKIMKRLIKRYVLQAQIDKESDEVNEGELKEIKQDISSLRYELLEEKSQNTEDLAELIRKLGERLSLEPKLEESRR
Chain of mTRPC6 mutant ^mV709A (Q61143 whole entry V709A): as the sequence (Q61143 whole entry W679F) above, with F679W, V709A counted along it
Chain of mTRPC6 mutant ^mF674A (Q61143 whole entry F674A): as the sequence (Q61143 whole entry W679F) above, with F674A, F679W counted along it
Chain of mTRPC6 mutant ^mY704A (Q61143 whole entry Y704A): as the sequence (Q61143 whole entry W679F) above, with F679W, Y704A counted along it
Chain of mTRPC6 mutant ^mE700A (Q61143 whole entry E700A): as the sequence (Q61143 whole entry W679F) above, with F679W, E700A counted along it
Chain of mTRPC6 mutant ^mW679A (Q61143 whole entry W679A): as the sequence (Q61143 whole entry W679F) above, with F679A counted along it
Chain of mTRPC6^N701Q (Q61143 whole entry N701Q): as the sequence (Q61143 whole entry W679F) above, with F679W, N701Q counted along it

CCOC(=O)N1CCC(c2cc(O)n3nc(C)c(-c4ccc(F)cc4)c3n2)CC1 [M085, Ethyl 4-(3-(4-fluorophenyl)-7-hydroxy-2-methylpyrazolo[1,5-a]pyrimidin-5-yl)piperidine-1-carboxylate]
agonist-induced current (mTRPC6 mutant ^mW679A): disappearance
EC50 (mTRPC6 mutant ^mE672D): 25.1 ± 5.64 µM
ratio of M085 activation current I10 μM/I5 μM (mTRPC6 mutant ^mE672D; ^mE672D (S2 pocket)): 3.27 ± 0.91
Imax (maximal current density) (mTRPC6 mutant ^mE672D; ^mE672D, 100 μM agonist): 10.28 ± 1.19 pA/pF
agonist-induced current (channel function) (mTRPC6 mutant ^mW679F): complete loss of function
agonist-induced current (mTRPC6 mutant ^mF674A): disappearance
current in inside-out configuration (TRPC6; 100 μM agonist, inside-out macro-patch): no currents were recorded
current in outside-out configuration (TRPC6; 100 μM agonist, outside-out macro-patch): could be recorded
cell membrane permeability (TRPC6; implied from inside-out/outside-out recordings): relatively low
ratio of M085 activation current I10 μM/I5 μM (mTRPC6 mutant ^mK688R): 1.80 ± 0.22
unit current (mTRPC6^N701Q): about 1.1 pA
agonist-induced current (mTRPC6 mutant ^mY704A): disappearance
EC50 (mTRPC6 mutant ^mV709A): 6.95 ± 2.13 µM
agonist-induced current (mTRPC6 mutant ^mE700A): disappearance
